Experimental data published in ChEMBL document CHEMBL1154626, “Novel, potent, and selective quinoxaline-based 5-HT(3) receptor ligands. 1. Further structure-activity relationships and pharmacological characterization” (J Med Chem, 2009).
Calls of active or inactive are those of the source. The calls are words filed in the database; no cut-off is given here.

Tests used:
[1] = target: T1, 5-hydroxytryptamine receptor 3A (Rattus norvegicus, UniProt P35563); assay: Displacement of [3H]LY278584 from 5HT3 receptor in rat cortical homogenate
T1 sequence (P35563 whole entry): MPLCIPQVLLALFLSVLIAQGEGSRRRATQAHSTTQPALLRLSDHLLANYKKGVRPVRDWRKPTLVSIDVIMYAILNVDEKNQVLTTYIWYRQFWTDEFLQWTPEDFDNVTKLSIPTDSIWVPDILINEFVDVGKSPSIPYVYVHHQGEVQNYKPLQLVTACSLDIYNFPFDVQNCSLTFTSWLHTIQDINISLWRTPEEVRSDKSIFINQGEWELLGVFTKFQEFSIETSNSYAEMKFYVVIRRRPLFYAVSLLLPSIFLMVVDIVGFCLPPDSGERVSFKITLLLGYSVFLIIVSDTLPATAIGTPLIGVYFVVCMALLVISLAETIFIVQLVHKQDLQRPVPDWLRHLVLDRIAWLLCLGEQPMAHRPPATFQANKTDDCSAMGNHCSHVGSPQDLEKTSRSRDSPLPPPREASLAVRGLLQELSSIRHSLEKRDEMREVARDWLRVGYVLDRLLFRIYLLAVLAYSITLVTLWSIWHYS
In short: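 Rat cortical homogenate, competition against [3H]LY278584 binding. Ki is the concentration giving half-maximal inhibition of binding, as the mean ± S.E.M. of three determinations.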

Rattus norvegicus [2] = assay: Antagonist activity at 5HT3 receptor in Sprague-Dawley rat assessed as inhibition of 1-phenylbiguanide-induced bradycardia at 10 ug/kg, iv administered 5 mins before 1-phenylbiguanide challenge measured after 5 to 30 mins post-treatment by von Bezold-Jarisch reflex test; assay type: functional; parameters: scale not given: the % may be the effect or the level left
In short: (§1)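 Urethane-anesthetized rats, compound given iv. Agonism was scored as the compound itself evoking the von Bezold-Jarisch reflex (bradycardia). Antagonism was tested by giving the compound iv 5, 15 or 30 min before phenylbiguanide (PBG) and scoring the reduction of PBG-evoked bradycardia. ED50 is the dose giving half of the maximal bradycardia evoked by the same compound.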

[3] = target: T2, 5-hydroxytryptamine receptor 3A (Cavia porcellus, UniProt O70212); assay: Antagonist activity at 5HT3 receptor in spontaneously beating guinea pig right atrium assessed as inhibition of serotonin-induced maximum response by noncompetitive binding assay; assay type: tissue-based, Cardiac atrium; conditions: read-out: IC50
T2 sequence (O70212 whole entry): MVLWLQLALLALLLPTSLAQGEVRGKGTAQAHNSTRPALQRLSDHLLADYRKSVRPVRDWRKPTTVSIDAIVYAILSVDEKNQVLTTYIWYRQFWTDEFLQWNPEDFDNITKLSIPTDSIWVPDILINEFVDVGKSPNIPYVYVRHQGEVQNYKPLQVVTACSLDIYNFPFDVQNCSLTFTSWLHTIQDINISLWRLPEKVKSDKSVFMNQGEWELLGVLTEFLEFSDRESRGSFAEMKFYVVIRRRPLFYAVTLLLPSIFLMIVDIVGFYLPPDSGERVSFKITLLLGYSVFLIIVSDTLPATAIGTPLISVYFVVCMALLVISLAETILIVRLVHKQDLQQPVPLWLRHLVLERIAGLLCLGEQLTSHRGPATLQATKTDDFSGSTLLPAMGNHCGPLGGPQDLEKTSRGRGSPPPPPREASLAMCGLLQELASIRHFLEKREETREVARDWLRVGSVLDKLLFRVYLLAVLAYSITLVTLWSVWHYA
In short: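 Spontaneously beating guinea pig right atria, exposed 30 min to test compound at 10 μM, followed by cumulative 5-HT log concentration-response curves versus control. Mean ± SEM of five to seven observations.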

Rattus norvegicus [4] = assay: Agonist activity at 5HT3 receptor in Sprague-Dawley rat assessed as induction of bradycardia at 10 ug/kg, iv measured after 5 to 30 mins post-treatment by von Bezold-Jarisch reflex test; assay type: functional; in short: as §1
Rattus norvegicus [5] = assay: Antagonist activity at 5HT3 receptor in iv dosed Sprague-Dawley rat assessed as inhibition of 1-phenylbiguanide-induced bradycardia administered 5 mins before 1-phenylbiguanide challenge measured after 5 to 30 mins post-treatment by von Bezold-Jarisch reflex test; assay type: functional; in short: as §1
Rattus norvegicus [6] = assay: Antagonist activity at 5HT3 receptor in Sprague-Dawley rat assessed as inhibition of 1-phenylbiguanide-induced bradycardia at 50 ug/kg, iv administered 5 mins before 1-phenylbiguanide challenge measured after 5 to 30 mins post-treatment by von Bezold-Jarisch reflex test; assay type: functional; parameters: scale not given: the % may be the effect or the level left; in short: as §1
Rattus norvegicus [7] = assay: Agonist activity at 5HT3 receptor in iv dosed Sprague-Dawley rat assessed as induction of bradycardia measured after 5 to 30 mins post-treatment by von Bezold-Jarisch reflex test; assay type: functional; in short: as §1
Rattus norvegicus [8] = assay: Agonist activity at 5HT3 receptor in Sprague-Dawley rat assessed as induction of bradycardia at 50 ug/kg, iv measured after 5 to 30 mins post-treatment by von Bezold-Jarisch reflex test; assay type: functional; in short: as §1
[9] = target: T3, Adrenergic receptor alpha-1 (Rattus norvegicus, UniProt P15823+P23944+P43140); assay: Displacement of [3H]prazosin from adrenergic alpha1 receptor in rat cortex
T3 sequence (P15823 whole entry): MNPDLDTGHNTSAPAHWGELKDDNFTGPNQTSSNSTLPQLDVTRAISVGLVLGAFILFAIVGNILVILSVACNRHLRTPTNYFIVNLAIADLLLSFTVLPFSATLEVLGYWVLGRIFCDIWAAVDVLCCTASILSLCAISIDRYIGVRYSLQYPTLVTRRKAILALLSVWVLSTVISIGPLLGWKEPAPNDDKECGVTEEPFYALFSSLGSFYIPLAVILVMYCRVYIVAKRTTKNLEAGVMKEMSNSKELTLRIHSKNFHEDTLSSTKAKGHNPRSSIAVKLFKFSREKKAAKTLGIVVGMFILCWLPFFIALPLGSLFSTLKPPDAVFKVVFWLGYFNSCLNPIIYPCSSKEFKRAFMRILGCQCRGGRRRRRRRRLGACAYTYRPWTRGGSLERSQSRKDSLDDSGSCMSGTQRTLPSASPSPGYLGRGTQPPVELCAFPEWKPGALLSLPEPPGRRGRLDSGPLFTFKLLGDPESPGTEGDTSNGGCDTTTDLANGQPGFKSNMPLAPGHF
T3 sequence (P23944 whole entry): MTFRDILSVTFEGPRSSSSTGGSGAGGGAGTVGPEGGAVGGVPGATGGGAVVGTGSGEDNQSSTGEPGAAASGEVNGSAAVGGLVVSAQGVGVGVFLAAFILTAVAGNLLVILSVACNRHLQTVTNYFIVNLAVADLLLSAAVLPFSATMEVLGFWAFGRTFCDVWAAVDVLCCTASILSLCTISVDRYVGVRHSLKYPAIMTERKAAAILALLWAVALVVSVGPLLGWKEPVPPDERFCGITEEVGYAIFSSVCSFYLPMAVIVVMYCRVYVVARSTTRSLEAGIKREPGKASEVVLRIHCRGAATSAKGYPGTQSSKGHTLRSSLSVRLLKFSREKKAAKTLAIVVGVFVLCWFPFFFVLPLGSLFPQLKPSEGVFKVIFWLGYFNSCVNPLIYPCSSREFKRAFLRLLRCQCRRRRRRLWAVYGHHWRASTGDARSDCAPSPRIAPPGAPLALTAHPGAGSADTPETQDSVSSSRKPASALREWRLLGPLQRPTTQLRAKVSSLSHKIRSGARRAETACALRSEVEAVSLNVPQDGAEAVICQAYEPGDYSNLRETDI
T3 sequence (P43140 whole entry): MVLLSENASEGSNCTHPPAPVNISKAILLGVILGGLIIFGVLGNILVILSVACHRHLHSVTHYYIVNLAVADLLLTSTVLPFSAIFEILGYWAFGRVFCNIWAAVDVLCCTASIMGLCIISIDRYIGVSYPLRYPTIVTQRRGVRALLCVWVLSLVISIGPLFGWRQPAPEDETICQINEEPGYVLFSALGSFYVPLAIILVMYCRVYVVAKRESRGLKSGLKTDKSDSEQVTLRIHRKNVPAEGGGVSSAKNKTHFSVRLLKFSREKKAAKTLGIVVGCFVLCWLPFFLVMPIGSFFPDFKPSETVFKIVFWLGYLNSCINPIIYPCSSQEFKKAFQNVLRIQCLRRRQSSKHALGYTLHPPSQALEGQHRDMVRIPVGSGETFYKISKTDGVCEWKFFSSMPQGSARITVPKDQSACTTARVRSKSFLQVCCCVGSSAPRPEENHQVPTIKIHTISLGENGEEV

[10] = target: 5-hydroxytryptamine receptor 4 (Cavia porcellus, UniProt O70528); assay: Displacement of [3H]GR-113808 from 5HT4 receptor in guinea pig striatum
5-hydroxytryptamine receptor 4, sequence (O70528 whole entry): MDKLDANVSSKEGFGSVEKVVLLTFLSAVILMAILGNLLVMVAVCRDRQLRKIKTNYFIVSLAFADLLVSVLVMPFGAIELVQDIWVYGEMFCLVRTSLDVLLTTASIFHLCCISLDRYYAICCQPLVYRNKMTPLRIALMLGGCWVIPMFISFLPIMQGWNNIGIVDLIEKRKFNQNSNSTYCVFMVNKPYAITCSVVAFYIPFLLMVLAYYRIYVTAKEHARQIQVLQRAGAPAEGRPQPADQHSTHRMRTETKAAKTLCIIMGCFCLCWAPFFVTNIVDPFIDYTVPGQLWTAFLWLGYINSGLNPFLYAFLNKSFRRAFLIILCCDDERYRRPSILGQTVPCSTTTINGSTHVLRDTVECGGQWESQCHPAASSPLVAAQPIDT

[11] = target: 5-hydroxytryptamine receptor 2A (Rattus norvegicus, UniProt P14842); assay: Displacement of [3H]ketanserin from 5HT2A receptor in rat cortex
5-hydroxytryptamine receptor 2A, sequence (P14842 whole entry): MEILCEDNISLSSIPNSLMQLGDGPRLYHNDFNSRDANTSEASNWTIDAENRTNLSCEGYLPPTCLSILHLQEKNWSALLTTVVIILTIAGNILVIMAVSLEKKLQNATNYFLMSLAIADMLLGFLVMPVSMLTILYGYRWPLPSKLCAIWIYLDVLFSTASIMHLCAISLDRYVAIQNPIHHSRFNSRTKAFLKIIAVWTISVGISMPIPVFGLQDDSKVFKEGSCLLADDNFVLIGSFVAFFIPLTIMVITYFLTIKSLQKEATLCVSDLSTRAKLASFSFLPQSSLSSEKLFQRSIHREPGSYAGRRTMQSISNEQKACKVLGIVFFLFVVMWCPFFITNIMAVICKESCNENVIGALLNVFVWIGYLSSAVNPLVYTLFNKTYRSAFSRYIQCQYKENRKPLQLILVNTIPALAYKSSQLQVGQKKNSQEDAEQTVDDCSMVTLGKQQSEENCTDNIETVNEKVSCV

[12] = target: T4, 5-hydroxytryptamine receptor 1A (Rattus norvegicus, UniProt P19327); assay: Displacement of [3H]8-OHDPAT from 5HT1A receptor in rat hippocampus; assay type: tissue-based
T4 sequence (P19327 whole entry): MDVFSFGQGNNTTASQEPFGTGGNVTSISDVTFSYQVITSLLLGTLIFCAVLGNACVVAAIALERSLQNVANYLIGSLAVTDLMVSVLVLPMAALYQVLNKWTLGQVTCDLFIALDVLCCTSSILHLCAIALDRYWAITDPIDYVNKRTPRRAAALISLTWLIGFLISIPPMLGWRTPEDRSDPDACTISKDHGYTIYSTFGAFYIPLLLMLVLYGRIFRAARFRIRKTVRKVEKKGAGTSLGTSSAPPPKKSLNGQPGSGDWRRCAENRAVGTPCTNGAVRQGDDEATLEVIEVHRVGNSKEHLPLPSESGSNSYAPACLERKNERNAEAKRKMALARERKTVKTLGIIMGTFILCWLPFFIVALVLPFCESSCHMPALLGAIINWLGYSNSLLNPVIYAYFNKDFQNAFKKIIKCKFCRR

[13] = target: T5, Alpha-2A adrenergic receptor (Rattus norvegicus, UniProt P22909); assay: Displacement of [3H]RX821002 from adrenergic alpha2 receptor in rat cortex
T5 sequence (P22909 whole entry): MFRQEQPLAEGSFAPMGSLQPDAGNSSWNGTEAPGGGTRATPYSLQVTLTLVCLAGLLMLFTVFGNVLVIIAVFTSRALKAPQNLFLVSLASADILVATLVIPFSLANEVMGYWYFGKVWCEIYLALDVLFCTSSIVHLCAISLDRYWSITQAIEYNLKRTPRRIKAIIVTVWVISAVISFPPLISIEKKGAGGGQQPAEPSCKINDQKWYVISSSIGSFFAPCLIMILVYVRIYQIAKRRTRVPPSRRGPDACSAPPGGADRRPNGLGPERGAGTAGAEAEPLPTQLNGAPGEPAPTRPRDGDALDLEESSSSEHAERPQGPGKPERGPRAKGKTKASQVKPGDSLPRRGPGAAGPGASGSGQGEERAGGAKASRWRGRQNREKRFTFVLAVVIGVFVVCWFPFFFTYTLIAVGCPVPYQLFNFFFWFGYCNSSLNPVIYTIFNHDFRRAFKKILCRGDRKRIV

D(2) dopamine receptor = D(2) dopamine receptor (Rattus norvegicus, UniProt P61169); assay: Displacement of [3H]spiperone from dopamine D2 receptor in rat striatum
D(2) dopamine receptor, sequence (P61169 whole entry): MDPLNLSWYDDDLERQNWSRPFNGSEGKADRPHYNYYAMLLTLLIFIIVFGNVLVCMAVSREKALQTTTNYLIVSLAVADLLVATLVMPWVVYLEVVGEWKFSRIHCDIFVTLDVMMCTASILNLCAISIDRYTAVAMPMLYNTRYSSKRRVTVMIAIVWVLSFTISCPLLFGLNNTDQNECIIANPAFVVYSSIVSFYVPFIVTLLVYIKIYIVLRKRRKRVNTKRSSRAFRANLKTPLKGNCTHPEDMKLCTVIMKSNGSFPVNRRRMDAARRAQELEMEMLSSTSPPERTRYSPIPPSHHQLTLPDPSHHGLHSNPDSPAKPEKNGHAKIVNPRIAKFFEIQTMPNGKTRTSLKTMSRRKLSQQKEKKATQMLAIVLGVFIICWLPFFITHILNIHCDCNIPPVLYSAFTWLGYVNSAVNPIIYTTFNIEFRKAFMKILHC

D(1A) dopamine receptor = D(1A) dopamine receptor (Rattus norvegicus, UniProt P18901); assay: Displacement of [3H]SCH-23390 from dopamine D1 receptor in rat striatum
D(1A) dopamine receptor, sequence (P18901 whole entry): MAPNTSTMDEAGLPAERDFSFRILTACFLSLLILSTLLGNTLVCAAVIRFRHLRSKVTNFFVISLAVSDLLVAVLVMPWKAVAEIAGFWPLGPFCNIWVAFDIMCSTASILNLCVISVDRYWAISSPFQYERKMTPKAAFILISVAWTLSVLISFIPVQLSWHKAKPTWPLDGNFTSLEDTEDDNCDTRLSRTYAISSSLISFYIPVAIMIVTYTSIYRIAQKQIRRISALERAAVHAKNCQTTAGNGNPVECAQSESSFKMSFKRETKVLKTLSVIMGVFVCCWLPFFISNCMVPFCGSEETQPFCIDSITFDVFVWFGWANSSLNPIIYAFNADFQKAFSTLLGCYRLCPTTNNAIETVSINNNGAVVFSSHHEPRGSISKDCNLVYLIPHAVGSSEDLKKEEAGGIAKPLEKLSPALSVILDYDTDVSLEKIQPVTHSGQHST

Rattus norvegicus [14] = assay: Antagonist activity at 5HT3 receptor in Sprague-Dawley rat assessed as inhibition of 1-phenylbiguanide-induced bradycardia at 100 ug/kg, iv administered 5 mins before 1-phenylbiguanide challenge measured after 5 to 30 mins post-treatment by von Bezold-Jarisch reflex test; assay type: functional; in short: as §1
Rattus norvegicus [15] = assay: Agonist activity at 5HT3 receptor in Sprague-Dawley rat assessed as induction of bradycardia at 100 ug/kg, iv measured after 5 to 30 mins post-treatment by von Bezold-Jarisch reflex test; assay type: functional; in short: as §1

Q: Which Ki ([1]; read-out: Ki) does the source give for `Oc1ccc2c(c1)nc(N1CCN(Cc3c[nH]cn3)CC1)c1cccn12` here?
A: 0.00225 µM

Q: What about the Activity (Rattus norvegicus [2]) of the same compound?
A: 62%

Q: And the IC50 [3]?
A: 2.63 µM

Q: And the Activity (Rattus norvegicus [4])?
A: 45%

Q: And the ID50 (Rattus norvegicus [5])?
A: 0.0065 mg/kg

Q: And the Activity (Rattus norvegicus [6])?
A: 90%

Q: And the ED50 (Rattus norvegicus [7])?
A: 0.028 mg/kg

Q: And the Activity (Rattus norvegicus [8])?
A: 50%

Q: For `Cc1cccc2nc(N3CCN(Cc4c[nH]cn4)CC3)c3cccn3c12`, which Activity (Rattus norvegicus [2]) is on record?
A: 60%

Q: What about the Ki [9] of the same compound?
A: > 10 µM

Q: What about the Activity (Rattus norvegicus [4]) of the same compound?
A: inactive

Q: What about the ID50 (Rattus norvegicus [5]) of the same compound?
A: 0.0035 mg/kg

Q: And the ED50 (Rattus norvegicus [7])?
A: 0.037 mg/kg

Q: How did the Ki [10] turn out when `c1ccc2nc(N3CCNCC3)ccc2c1` [QUIPAZINE] was run?
A: > 10 µM

Q: What does the source list for `Fc1ccc2c(c1)nc(N1CCN(Cc3ncc[nH]3)CC1)c1cccn12`?
A: Ki ([1]; read-out: Ki): 0.0056 µM; Ki [11]: > 10 µM; Ki [9]: > 10 µM; Ki [12]: > 10 µM; Ki [13]: > 10 µM; Ki (D(2) dopamine receptor): > 10 µM; Ki (D(1A) dopamine receptor): > 10 µM

Q: Which Ki ([1]; read-out: Ki) does the source give for `Cc1cccc2nc(N3CCN(CCn4ccnc4)CC3)c3cccn3c12` here?
A: 0.0178 µM

Q: For `Fc1ccc2c(c1)nc(N1CCN(Cc3ccccc3)CC1)c1cccn12`, which Ki [1] is on record?
A: 0.013 µM

Q: Which results are given for `Cc1cccc2nc(N3CCN(Cc4cnc[nH]4)CC3)c3cccn3c12`?
A: Ki ([1]; read-out: Ki): 0.00049 µM; Ki [11]: 9.81 µM; Ki [12]: > 10 µM; Ki [13]: > 10 µM; Ki (D(2) dopamine receptor): > 10 µM; Ki (D(1A) dopamine receptor): > 10 µM

Q: Which Ki ([1]; read-out: Ki) does the source give for `NNC(=O)CN1CCN(c2nc3cc(F)ccc3n3cccc23)CC1` here?
A: 0.0443 µM

Q: And the Activity (Rattus norvegicus [14])?
A: inactive

Q: What about the Activity (Rattus norvegicus [2]) of the same compound?
A: inactive

Q: What about the Activity (Rattus norvegicus [4]) of the same compound?
A: inactive

Q: And the Activity (Rattus norvegicus [15])?
A: 80%

Q: What about the Activity (Rattus norvegicus [6]) of the same compound?
A: inactive

Q: And the ED50 (Rattus norvegicus [7])?
A: 0.057 mg/kg
